Reference: ChEMBL document CHEMBL1155083, “Piperazine sulfonamides as potent, selective, and orally available 11beta-hydroxysteroid dehydrogenase type 1 inhibitors with efficacy in the rat cortisone-induced hyperinsulinemia model” (J Med Chem, 2008)
Calls of active or inactive are those of the source. No cut-off for these calls is given here.

Assays:
[1] = molecular target: 11-beta-hydroxysteroid dehydrogenase 1 (Homo sapiens, UniProt P28845); experiment: Inhibition of human 11betaHSD1 expressed in CHO cells by cell based assay
[2] = molecular target: T1, 11-beta-hydroxysteroid dehydrogenase 1 (Mus musculus, UniProt P50172); experiment: Inhibition of mouse 11betaHSD1 expressed in CHO cells by cell based assay
[3] = molecular target: T2, 11-beta-hydroxysteroid dehydrogenase type 2 (Homo sapiens) (UniProt P80365); experiment: Inhibition of 11betaHSD2 at 100 uM by cell based assay
T2 sequence (whole entry): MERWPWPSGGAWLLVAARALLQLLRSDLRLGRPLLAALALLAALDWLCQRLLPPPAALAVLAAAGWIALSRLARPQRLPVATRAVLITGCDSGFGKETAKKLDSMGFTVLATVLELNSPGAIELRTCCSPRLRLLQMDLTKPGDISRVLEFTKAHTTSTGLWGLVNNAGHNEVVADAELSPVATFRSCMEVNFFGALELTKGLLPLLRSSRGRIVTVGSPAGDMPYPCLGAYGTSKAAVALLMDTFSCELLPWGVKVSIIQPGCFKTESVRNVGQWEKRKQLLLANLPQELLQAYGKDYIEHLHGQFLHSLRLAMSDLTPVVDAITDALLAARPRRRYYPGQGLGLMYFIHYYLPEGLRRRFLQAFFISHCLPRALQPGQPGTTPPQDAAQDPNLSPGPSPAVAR

[4] = Metabolic stability assessed as half life in mouse liver microsomes
[5] = Metabolic stability assessed as half life in human liver microsomes
[6] = Clearance in mouse at 2 mg/kg, iv; assay type: ADME, organism-based; set-up: dose 2 mg/kg, route intravenous; details: in vivo
[7] = Oral bioavailability in mouse at 30 mg/kg; assay type: ADME, organism-based; details: in vivo
Mus musculus [8] = experiment: Ex vivo inhibition of 11betaHSD1 in C57BL/6 mouse assessed as conversion of [3H]cortisone to [3H]cortisole in liver at 30 mg/kg, po; assay type: functional; details: C57BL/6, Liver
How it was run: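 Mice dosed orally; sacrificed 5 h after dosing. Liver samples taken and 11β-HSD1 conversion of cortisone to cortisol measured; percent inhibition reported.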

[9] = Cmax in Sprague-Dawley rat at 30 mg/kg, po; assay type: ADME, organism-based; set-up: dose 30 mg/kg, route oral; details: in vivo
How it was run: (§1)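 Oral PK in rats; single dose 30 mg/kg by gavage, formulated in 0.5% methyl cellulose/2% Tween; plasma exposure reported as Cmax (ng/mL) and AUC (ng·h/mL).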

[10] = AUC in Sprague-Dawley rat at 30 mg/kg, po; assay type: ADME, organism-based; set-up: dose 30 mg/kg, route oral; details: plasma; how it was run: as §1
Rattus norvegicus [11] = experiment: Ex vivo inhibition of 11betaHSD1 in Sprague-Dawley rat assessed as conversion of [3H]cortisone to [3H]cortisole in liver at 30 mg/kg, po after 2 hrs; assay type: functional
Rattus norvegicus [12] = experiment: Effect on cortisone-induced Sprague-Dawley rat hyperinsulinemia model assessed as reduction in insulin at 60 mg/kg, bid after 7 days; assay type: functional; set-up: scale not given: the % may be the effect or the level left
How it was run: (§2)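 Male SD rats given cortisone in drinking water (2 mg/mL); inhibitors dosed orally b.i.d. for 7 days. On day 7, body weight, food intake, liquid consumption, plasma glucose and serum insulin were measured; insulin reduction expressed as percent.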

[13] = molecular target: 11-beta-hydroxysteroid dehydrogenase 1 (Rattus norvegicus, UniProt P16232); experiment: Inhibition of rat 11betaHSD1
How it was run: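 Potency against rat enzyme measured in a cell-based assay using CHO cells expressing rat 11β-HSD1; IC50 reported.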

[14] = molecular target: T1, 11-beta-hydroxysteroid dehydrogenase 1; experiment: Inhibition of C57BL/6 mouse 11betaHSD1 in presence of human serum
Rattus norvegicus [15] = species: Rattus norvegicus; experiment: Effect on glucose level in cortisone-induced Sprague-Dawley rat hyperinsulinemia model; assay type: functional, organism-based; how it was run: as §2
Mus musculus [16] = experiment: Ex vivo inhibition of 11betaHSD1 in C57BL/6 mouse assessed as conversion of [3H]cortisone to [3H]cortisole in liver at 10 mg/kg, po; assay type: functional; details: C57BL/6, Liver
Rattus norvegicus [17] = experiment: Effect on cortisone-induced Sprague-Dawley rat hyperinsulinemia model assessed as reduction in insulin at 30 mg/kg, bid after 7 days; assay type: functional; set-up: scale not given: the % may be the effect or the level left; how it was run: as §2

T1 sequence (P50172 whole entry): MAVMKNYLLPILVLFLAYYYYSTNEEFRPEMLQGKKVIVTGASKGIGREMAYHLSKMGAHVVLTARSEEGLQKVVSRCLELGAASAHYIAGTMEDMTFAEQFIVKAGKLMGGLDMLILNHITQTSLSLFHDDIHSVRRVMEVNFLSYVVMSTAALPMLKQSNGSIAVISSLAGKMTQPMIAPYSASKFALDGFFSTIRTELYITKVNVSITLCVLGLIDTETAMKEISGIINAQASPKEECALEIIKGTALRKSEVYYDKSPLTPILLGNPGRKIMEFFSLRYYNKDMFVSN
Sequence of 11-beta-hydroxysteroid dehydrogenase 1 (Rattus norvegicus, UniProt P16232) (P16232 whole entry): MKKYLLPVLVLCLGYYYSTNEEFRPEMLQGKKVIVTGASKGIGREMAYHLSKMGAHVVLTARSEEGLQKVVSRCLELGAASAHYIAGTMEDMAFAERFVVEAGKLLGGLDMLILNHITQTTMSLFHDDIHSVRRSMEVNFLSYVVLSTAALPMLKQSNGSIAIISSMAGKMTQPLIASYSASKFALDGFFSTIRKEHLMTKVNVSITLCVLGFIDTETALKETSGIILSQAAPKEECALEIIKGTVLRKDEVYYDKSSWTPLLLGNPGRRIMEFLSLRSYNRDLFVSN
Sequence of 11-beta-hydroxysteroid dehydrogenase 1 (Homo sapiens, UniProt P28845) (P28845 whole entry): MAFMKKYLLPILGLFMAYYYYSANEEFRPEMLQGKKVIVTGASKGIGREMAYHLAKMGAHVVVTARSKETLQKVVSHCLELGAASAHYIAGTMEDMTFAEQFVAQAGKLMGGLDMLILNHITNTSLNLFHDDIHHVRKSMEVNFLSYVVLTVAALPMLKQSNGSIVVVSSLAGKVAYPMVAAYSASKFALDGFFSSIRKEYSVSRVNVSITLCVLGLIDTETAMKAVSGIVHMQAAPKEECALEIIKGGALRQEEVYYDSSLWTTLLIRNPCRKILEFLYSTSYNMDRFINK

SMILES	IC50 [1]	IC50 [2]	Activity [3]	half-life [4]	IC50 [14]	also measured
C[C@@H]1CN(c2ccccc2C(F)(F)F)CCN1S(=O)(=O)c1ccc(Cl)c(Cl)c1	10 nM	10 nM	inactive	3 min		half-life [5]: 5 min
C[C@@H]1CN(c2ccc(F)cc2C(F)(F)F)CCN1S(=O)(=O)c1cccc(N2CCN(C)CC2)c1	21 nM	12 nM	inactive	15 min	28 nM	clearance [6]: 36 mL/min/kg; bioavailability [7]: 79%; inhibition in vivo at 30 mg/kg (Mus musculus [8]): 45%; Cmax [9]: 246 ng/mL; AUC [10]: 2280 ng·h/mL; inhibition in vivo at 30 mg/kg (Rattus norvegicus [11]): 32%; Activity (Rattus norvegicus [12]): 11%; IC50 [13]: 42 nM; Activity (Rattus norvegicus [15]): inactive
O=S(=O)(c1ccc(Cl)c(Cl)c1)N1CCN(c2ncccc2C(F)(F)F)CC1	61 nM	190 nM	inactive	5 min		half-life [5]: 5 min
C[C@@H]1CN(c2ccc(F)cc2C(F)(F)F)CCN1S(=O)(=O)c1cccc(N2CCC(C(=O)O)C2)c1 (stereo partly drawn)	160 nM	10 nM	inactive	> 30 min	90 nM	clearance [6]: 55 mL/min/kg; bioavailability [7]: 100%; inhibition in vivo at 30 mg/kg (Mus musculus [8]): 36%
C[C@@H]1CN(c2ccc(F)cc2C(F)(F)F)CCN1S(=O)(=O)c1cccc(N2CCOCC2)c1	13 nM	11 nM	inactive		56 nM	
C[C@@H]1CN(c2ccc(F)cc2C(F)(F)F)CCN1S(=O)(=O)c1cccc(N2CCC(O)C2)c1 (stereo partly drawn)	10 nM	13 nM	inactive	11 min	11 nM	clearance [6]: 54 mL/min/kg; bioavailability [7]: 9%; inhibition in vivo at 30 mg/kg (Mus musculus [8]): 47%; Cmax [9]: 185 ng/mL; AUC [10]: 1040 ng·h/mL; inhibition in vivo at 30 mg/kg (Rattus norvegicus [11]): 62%; Activity (Rattus norvegicus [12]): 19%; IC50 [13]: 13 nM; Activity (Rattus norvegicus [15]): inactive
C[C@@H]1CN(c2ncccc2Cl)C[C@H](C)N1S(=O)(=O)c1ccc(Cl)c(Cl)c1	1300 nM	6900 nM	inactive	3 min		half-life [5]: 6 min
O=S(=O)(c1ccc(Cl)c(Cl)c1)N1CCN(c2ccccc2C(F)(F)F)CC1	52 nM	420 nM	inactive	3 min		half-life [5]: 4 min
CCNC(=O)N1CCN(c2cccc(S(=O)(=O)N3CCN(c4ccc(F)cc4C(F)(F)F)C[C@H]3C)c2)CC1	370 nM	12 nM	inactive		220 nM	
C[C@@H]1CN(c2ccc(F)cc2C(F)(F)F)CCN1S(=O)(=O)c1cccc(-n2cccn2)c1	13 nM	12 nM	inactive		100 nM	
CCN1CCN(c2cccc(S(=O)(=O)N3CCN(c4ccc(F)cc4C(F)(F)F)C[C@H]3C)c2)CC1	30 nM	29 nM	inactive		45 nM	
O=S(=O)(c1ccc(Cl)c(Cl)c1)N1CCN(c2ccc(F)cc2C(F)(F)F)CC1	68 nM	250 nM	inactive	8 min		half-life [5]: 12 min
C[C@@H]1CN(c2ccc(F)cc2C(F)(F)F)CCN1S(=O)(=O)c1cccc(-n2ccnc2)c1	74 nM	11 nM	inactive		73 nM	
O=C1CN(S(=O)(=O)c2ccc(Cl)c(Cl)c2)CCN1c1ncccc1C(F)(F)F	9900 nM	> 10000 nM	inactive	30 min		half-life [5]: 30 min
C[C@@H]1CN(c2ccc(F)cc2C(F)(F)F)CCN1S(=O)(=O)c1cccc(N2CCC(C(N)=O)C2)c1 (stereo partly drawn)	32 nM	11 nM	inactive		14 nM	
C[C@@H]1CN(c2ccc(F)cc2C(F)(F)F)CCN1S(=O)(=O)c1cccc(-n2cnnc2)c1	120 nM	230 nM	inactive		120 nM	
C[C@@H]1CN(c2ccc(F)cc2C(F)(F)F)CCN1S(=O)(=O)c1cccc(N2CCCCC2)c1	15 nM	10 nM	inactive		67 nM	
C[C@@H]1CN(c2ncccc2Cl)[C@@H](C)CN1S(=O)(=O)c1ccc(Cl)c(Cl)c1 (relative stereo)	1600 nM	4700 nM	inactive	2 min		half-life [5]: 3 min
CC(C)N1CCN(c2cccc(S(=O)(=O)N3CCN(c4ccc(F)cc4C(F)(F)F)C[C@H]3C)c2)CC1	490 nM	150 nM	inactive		250 nM	
C[C@@H]1CN(c2ccc(F)cc2C(F)(F)F)CCN1S(=O)(=O)c1cccc(N2CCNCC2)c1	> 10000 nM	160 nM	inactive		190 nM	
C[C@@H]1CN(c2ccc(F)cc2C(F)(F)F)CCN1S(=O)(=O)c1cccc(N2CCCC2)c1	61 nM	16 nM	inactive		56 nM	
C[C@@H]1CN(c2ccc(F)cc2C(F)(F)F)CCN1S(=O)(=O)c1cccc(N2CC[C@@H](O)C2)c1	10 nM	12 nM	inactive		13 nM	
C[C@@H]1CN(c2ccc(F)cc2C(F)(F)F)CCN1S(=O)(=O)c1cccc(N2CCCC2C(=O)O)c1 (stereo partly drawn)	69 nM	27 nM	inactive		32 nM	
C[C@@H]1CN(c2ccc(F)cc2C(F)(F)F)CCN1S(=O)(=O)c1cccc(N2CC[C@H](O)C2)c1	28 nM	20 nM	inactive		41 nM	
O=C1CN(c2ncccc2C(F)(F)F)CCN1S(=O)(=O)c1ccc(Cl)c(Cl)c1	500 nM	> 10000 nM	inactive	6 min		half-life [5]: 2 min
C[C@@H]1CN(c2ccc(F)cc2C(F)(F)F)CCN1S(=O)(=O)c1cccc(-n2cncn2)c1	26 nM	10 nM	inactive	12 min	42 nM	clearance [6]: 13 mL/min/kg; bioavailability [7]: 34%; inhibition in vivo at 10 mg/kg (Mus musculus [16]): 44%; Cmax [9]: 149 ng/mL; AUC [10]: 1040 ng·h/mL; inhibition in vivo at 30 mg/kg (Rattus norvegicus [11]): 59%; Activity (Rattus norvegicus [12]): 34%; IC50 [13]: 81 nM; Activity (Rattus norvegicus [15]): inactive
C[C@@H]1CN(c2ccc(F)cc2C(F)(F)F)CCN1S(=O)(=O)c1cccc(OC(C)(C)C(=O)O)c1	300 nM	37 nM	inactive	> 30 min	130 nM	clearance [6]: 25 mL/min/kg; bioavailability [7]: 100%; inhibition in vivo at 30 mg/kg (Mus musculus [8]): 38%; Cmax [9]: 9180 ng/mL; AUC [10]: 51100 ng·h/mL; inhibition in vivo at 30 mg/kg (Rattus norvegicus [11]): 35%; Activity (Rattus norvegicus [17]): 30%; IC50 [13]: 110 nM; Activity (Rattus norvegicus [15]): inactive
COC(=O)N1CCN(c2cccc(S(=O)(=O)N3CCN(c4ccc(F)cc4C(F)(F)F)C[C@H]3C)c2)CC1	330 nM	11 nM	inactive		220 nM	
COC(=O)C1CCN(c2cccc(S(=O)(=O)N3CCN(c4ccc(F)cc4C(F)(F)F)C[C@H]3C)c2)C1 (stereo partly drawn)	11 nM	10 nM	inactive		55 nM	
